# Experimental data pooled from the literature.
# Each line is one published result; the experiments were not run side by side.
# Target: Ephrin type-B receptor 2 (EPHB2, Homo sapiens, UniProt P29323)
# Sequence (P29323 19-1055, as in one of the studies): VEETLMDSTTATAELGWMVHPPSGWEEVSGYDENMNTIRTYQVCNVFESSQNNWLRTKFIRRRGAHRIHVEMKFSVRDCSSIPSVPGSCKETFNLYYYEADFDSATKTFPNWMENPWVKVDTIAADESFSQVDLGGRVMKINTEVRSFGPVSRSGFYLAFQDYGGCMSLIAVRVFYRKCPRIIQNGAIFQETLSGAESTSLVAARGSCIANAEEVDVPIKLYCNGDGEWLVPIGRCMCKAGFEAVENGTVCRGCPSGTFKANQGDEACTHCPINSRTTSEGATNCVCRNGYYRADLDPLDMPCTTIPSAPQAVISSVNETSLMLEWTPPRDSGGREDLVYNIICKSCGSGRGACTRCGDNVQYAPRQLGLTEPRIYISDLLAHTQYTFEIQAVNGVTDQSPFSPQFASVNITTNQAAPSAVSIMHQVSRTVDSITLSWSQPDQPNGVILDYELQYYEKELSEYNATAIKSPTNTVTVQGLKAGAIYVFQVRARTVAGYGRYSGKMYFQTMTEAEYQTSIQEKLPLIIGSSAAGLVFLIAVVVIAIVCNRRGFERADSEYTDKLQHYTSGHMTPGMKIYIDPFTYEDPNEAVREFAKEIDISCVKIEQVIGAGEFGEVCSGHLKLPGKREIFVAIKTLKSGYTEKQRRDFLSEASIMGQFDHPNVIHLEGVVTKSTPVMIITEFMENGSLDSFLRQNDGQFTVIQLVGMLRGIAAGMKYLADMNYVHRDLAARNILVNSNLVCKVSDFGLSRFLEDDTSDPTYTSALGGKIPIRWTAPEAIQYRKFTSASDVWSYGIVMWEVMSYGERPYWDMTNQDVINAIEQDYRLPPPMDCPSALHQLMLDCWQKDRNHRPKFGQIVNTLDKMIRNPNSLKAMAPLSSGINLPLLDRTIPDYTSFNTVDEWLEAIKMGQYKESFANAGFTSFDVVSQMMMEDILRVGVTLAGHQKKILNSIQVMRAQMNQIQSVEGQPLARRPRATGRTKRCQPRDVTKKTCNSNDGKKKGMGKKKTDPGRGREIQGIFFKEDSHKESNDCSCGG
SMILES,observed,action,method,tested at,quantity,value
COc1cc(Nc2cnc(C#N)c(O[C@H](C)CN(C)C)n2)ncc1-c1cnn(C)c1,enzyme activity,inhibitor,radiometric,1 µM,remaining activity,110%
COc1cc(/C=C/C(=O)CC(=O)/C=C/c2ccc(O)c(OC)c2)ccc1O,enzyme activity,inhibitor,,1 µM,activity vs control,111%
CCN(CC)CCNC(=O)c1c(C)[nH]c(/C=C2\C(=O)Nc3ccc(F)cc32)c1C,enzyme activity,inhibitor,,10 µM,inhibition,90%
Cc1ccc(NC(=O)c2ccc(C)c(C(F)(F)F)c2)cc1C#Cc1nn(C2CCC(O)CC2)c2ncnc(N)c12 (centres unmarked),cell-free assay,,,10 µM,remaining signal,-1%
N#CCCc1ccc2c(c1)-c1[nH]c3ccc([N+](=O)[O-])cc3c1CC(=O)N2,cell-free assay,,,0.5 µM,remaining signal,98.5%
CCOc1cc(-c2nncn2C)ccc1Nc1ncc2cc(C)nc(NCC(C)(C)C)c2n1,enzyme activity,inhibitor,FRET,1 µM,inhibition,< 15%
CC(=O)c1c(NS(C)(=O)=O)c2cc(-c3ccc(Cl)cc3)c(-c3ccc(Cl)cc3Cl)nc2n(C)c1=O,cell-free assay,,competition with immobilised ligand,1 µM,remaining binding,100%
O=C1Nc2ccc(Cl)cc2C1=Cc1cc(Cl)c(O)c(Cl)c1,cell-free assay,,,0.5 µM,remaining signal,90.9%
CC(C)(O)c1cncc(-c2nc3ccc(F)cc3n2C2CC2)c1,cell-free assay,,competition with immobilised ligand,1 µM,remaining binding,99%
CNC(=O)c1cc(Oc2ccc(NC(=O)Nc3ccc(Cl)c(C(F)(F)F)c3)cc2)ccn1,enzyme activity,inhibitor,,10 µM,inhibition,95%
Cc1ccc(C(=O)Nc2ccc(CN3CCN(C)CC3)c(C(F)(F)F)c2)cc1C#Cc1cnc2cccnn12,cell-free assay,,,23.5 nM,remaining signal,49%
O=C(NCc1ncc(C(F)(F)F)cc1Cl)c1ccc2c(c1)C1(CCS(=O)(=O)CC1)[C@H](C1CC1)N2S(=O)(=O)c1ccc(F)cc1,cell-free assay,,competition with immobilised ligand,1 µM,remaining binding,100%
Cc1ccc(Nc2nccc(N(C)c3ccc4c(C)n(C)nc4c3)n2)cc1S(N)(=O)=O,enzyme activity,inhibitor,,0.3 µM,inhibition,7%
FC(F)(F)c1ccc2c(c1)nc(-c1cccnc1)n2C1CC1,cell-free assay,,competition with immobilised ligand,1 µM,remaining binding,83%
CN1CC(Oc2cnc(C#N)cc2-c2ccn3nc(NC(=O)C4CC4)cc3c2)C1,enzyme activity,inhibitor,,1 µM,inhibition,4%
Cc1ccc(C(=O)NCc2ccsc2)cc1C#Cc1cn(C(C)C)c2ncnc(N)c12,enzyme activity,inhibitor,,1 µM,activity vs control,2%
O=C(Nc1cnn(-c2csc(C(=O)NC3COC3)c2)c1)Nc1c(F)cccc1Cl,enzyme activity,inhibitor,,5 µM,remaining activity,99.9%
CN(C)C1CCN(CC#Cc2nn(C3CCCC3)c3nc(NCc4ccccc4)ncc23)C1 (centres unmarked),enzyme activity,inhibitor,FRET,0.1 µM,inhibition,3%
CN(C)c1ncnc(-c2ccc3nc(Nc4cc(CN5CCN(C(=O)CC(F)(F)F)CC5)ccn4)[nH]c3c2)c1Cl,cell-free assay,,competition with immobilised ligand,1 µM,remaining binding,100%
C#Cc1cccc(Nc2ncnc3cc(OCCOC)c(OCCOC)cc23)c1,cell-free assay,,,0.5 µM,remaining signal,95.1%
CNC(=O)Nc1ccc2c(c1)CC[C@@]21OC(=O)N(CC(=O)N(Cc2ccc(F)cc2)[C@@H](C)C(F)(F)F)C1=O,cell-free assay,,competition with immobilised ligand,1 µM,remaining binding,72%
COc1ccc(COc2ccc(Cc3cnc(N)nc3N)cc2OC)cc1,cell-free assay,,,0.5 µM,remaining signal,87.4%
COc1cc2ncnc(Nc3ccc(Oc4ccccc4)c(C)c3C)c2cc1OC,enzyme activity,inhibitor,,1 µM,inhibition,6%
CCCS(=O)(=O)Nc1ccc(F)c(C(=O)c2c[nH]c3ncc(-c4ccc(Cl)cc4)cc23)c1F,enzyme activity,inhibitor,,1 µM,inhibition,< 10%
Cn1c(=O)n(-c2ccc(C(C)(C)C#N)cc2)c2c3cc(-c4cnc5ccccc5c4)ccc3ncc21,enzyme activity,inhibitor,,10 µM,remaining activity,77%
CN(C(=O)c1ccccc1)c1cc(N(C)c2ccc3c(c2)CCc2ccc(C(=O)NCCN4CCOCC4)cc2C3=O)ccc1F,cell-free assay,,competition with immobilised ligand,1 µM,remaining binding,82%
CCCCNc1ncc2c(-c3ccc(F)cc3)nn(C[C@H]3CC[C@H](N)CC3)c2n1,target engagement in cells,inhibitor,chemoproteomics,20 mM,inhibition,94.8%
CSc1cccnc1N1CCN(Cc2nc3ccccc3[nH]2)CC1,cell-free assay,,competition with immobilised ligand,1 µM,remaining binding,99%
CC/C(=N\NC(=O)NCc1cccc(O)c1)c1ccc(O)c(C)c1O,enzyme activity,inhibitor,,0.1 µM,inhibition,1.5%
